C2C12 statin = suppressors of simvastatin-induced myotoxicity in C2C12 myotubes | ATP luminescence, 48 h; scaled: DMSO 0, geranylgeraniol control 100 | rescue of ATP level, % at 7.49 µM | 330,000 compounds, 0.78% hits;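 active = mean ATP rescue above about 67%, or every replicate alone reaching that limit, limit read from the data, passing the limit was not always enough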;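 also: myotubes were challenged with 10 µM simvastatin during compound exposure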
SIRT5 inh = sirtuin-5 (human) deacylase inhibition | Q9NXA8 | Purified SirT5, succinyl-peptide AMC, trypsin-coupled fluorescence | inhibition, % at 15 µM | 330,000 compounds, 1.1% hits; in the data active = inhibition above about 15%
Target sequence (Q9NXA8 whole entry, looked up): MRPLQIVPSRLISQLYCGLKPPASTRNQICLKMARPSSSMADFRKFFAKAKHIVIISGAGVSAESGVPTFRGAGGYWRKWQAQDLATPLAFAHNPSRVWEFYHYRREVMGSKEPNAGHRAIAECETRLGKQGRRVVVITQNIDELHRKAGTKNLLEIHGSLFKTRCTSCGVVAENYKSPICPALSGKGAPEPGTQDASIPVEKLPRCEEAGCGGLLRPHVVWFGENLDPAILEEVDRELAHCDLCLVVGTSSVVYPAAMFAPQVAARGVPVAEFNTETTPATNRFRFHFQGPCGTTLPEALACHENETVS
FGF22 binding = binders of recombinant human FGF22 by thermal shift. SYPRO orange fluorescence; percent of sucrose octasulfate shift, DMSO zero. activity (Tm shift, normalised), % at 9.99 µM. 340,000 compounds, 1.5% hits;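 active = mean Tm shift, scaled 0 neutral to 100 positive control, at about 1.3% or above, every replicate too, limit read from the data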
Target sequence (Q9HCT0 whole entry, looked up): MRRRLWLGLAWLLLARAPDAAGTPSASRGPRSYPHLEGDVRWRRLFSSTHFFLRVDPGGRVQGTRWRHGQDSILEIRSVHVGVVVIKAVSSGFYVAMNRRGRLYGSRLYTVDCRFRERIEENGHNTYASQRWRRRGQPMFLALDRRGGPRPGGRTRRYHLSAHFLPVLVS
FN deposition inh = fibronectin deposition inhibition. AH1F fibroblasts, Alexa488-fibronectin deposition fluorescence, overnight. inhibition, % at 12.6 µM. 350,000 compounds, 0.086% hits. AID 743247;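 active = mean inhibition across replicates of 30% or more, regardless of how many single replicates reach that level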
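Material: AH1F fibroblast monolayer depositing Alexa488-labelled fibronectin into matrix | Input: 10000 AH1F cells/well | Medium: DMEM plus 2% serum, read in PBS | Reagent: Alexa488-fibronectin, 24 nM final in well | Compound dosing: One dose per compound, pinned | Schedule: 1 h adhesion, overnight exposure | Measured by: Fluorescence at 485 nm excitation, 525 nm emission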
rRNA inh HTS = selective bacterial rRNA inhibition in E. coli; E. coli WT GFP vs humanized-ribosome RFP mutants, fluorescence, 24 h; active compounds read low; DMSO median 0, no signal -100; 350,000 compounds, 1.6% hits; AID 720706; GFP signal change (wild-type ribosome), % (concentration not given with the values);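 active = significant combined selectivity score with lowered wild-type GFP, culture density cut under 30%, mutant RFP and density less affected; inactive = any of these conditions unmet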
E-sel inducer = induces E-selectin expression in human endothelial cells. P16581. HUVEC E-selectin immunofluorescence imaging; normalized: neutral wells 0, TNF-alpha wells 100. activation, % at 7.58 µM. 260,000 compounds, 0.37% hits. AID 686992;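 active = mean E-selectin-positive cell signal at least 10% of the positive control, reached in at least 60% of replicates, without over 20% cell loss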
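Test system: HUVEC; input: 3,000 HUVEC/well; measured by: immunofluorescence imaging; read-out: % PE-positive cells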
Large screens that a line does not name were inactive. The list is not random: actives were taken first. Their share in the collection is about 4%.

CCC(=O)/C=C1/Sc2ccc(OC)cc2N1CC	none (no result: FN deposition inh, E-sel inducer)
Cn1c(N)c(S(=O)(=O)NCc2ccc(Cl)cc2)c(=O)n(C)c1=O	FGF22 binding 44 (no result: C2C12 statin, rRNA inh HTS, E-sel inducer)
CC[C@H](C)[C@@H]1NC(=O)[C@@H](CC(C)C)NC(=O)[C@H](C(C)C)NC(=O)[C@H]2CSSC[C@H](NC1=O)C(=O)N2	FN deposition inh 34
O=C(c1cc2c(c(-c3cccc(Br)c3)n1)[C@H](CCO)NC2)N1CCCCC1	none (no result: C2C12 statin, FGF22 binding)
C[C@@H]1CN([C@H](C)CO)C(=O)c2cc(NC(=O)NC3CCCCC3)ccc2O[C@H]1CN(C)Cc1ccccc1	none (no result: FN deposition inh)
O=c1[nH][nH]c2c(N=Cc3ccccc3O)ccc(F)c12	SIRT5 inh 29 (no result: FGF22 binding, FN deposition inh, E-sel inducer)
C[C@@H]1CN([C@H](C)CO)C(=O)c2cc(NC(=O)c3ccccc3)ccc2O[C@@H](C)CCCCO[C@@H]1CN(C)S(=O)(=O)c1cccs1	none (no result: C2C12 statin, SIRT5 inh, FN deposition inh)
O=C(NCCCCNC(=O)c1ccc(Cl)s1)c1ccc(Cl)s1	C2C12 statin 108 (no result: SIRT5 inh, FGF22 binding, FN deposition inh, rRNA inh HTS, E-sel inducer)
CCn1c(=O)c([N+](=O)[O-])c(N2CCSCC2)c2ccccc21	rRNA inh HTS -34
CNC[C@H]1Oc2ccc(NC(=O)Nc3ccc(F)cc3)cc2CC(=O)N([C@H](C)CO)C[C@@H]1C	SIRT5 inh 36.3
COC(=O)C[C@@H]1CC[C@H](NC(=O)Nc2ccc(C(F)(F)F)cc2)[C@H](CO)O1	none
N=c1c(C(=O)NC2CCCC2)cc2c(=O)n3ccccc3nc2n1Cc1ccccc1	none (no result: E-sel inducer)
C[C@@H]1CN([C@H](C)CO)S(=O)(=O)c2ccc(C#CC(C)(C)O)cc2O[C@H]1CN(C)Cc1ccccc1	none
CCOc1ccccc1OCCCCCc1c(C)n[nH]c1C	none (no result: SIRT5 inh, FGF22 binding, FN deposition inh, rRNA inh HTS, E-sel inducer)
C[C@@H]1CCCCO[C@H](CN(C)C(=O)Nc2ccc(F)cc2)[C@H](C)CN([C@@H](C)CO)C(=O)c2cc(NC(=O)Cc3ccccc3)ccc2O1	C2C12 statin 87 (no result: FN deposition inh)
CC1(C)CC(=O)C=C(c2ccc(COC(=O)Cc3ccccc3)cc2)C1=O	rRNA inh HTS -21.6
CCCCCCCC/C=C\CCCCCCCC(=O)NCCc1ccc(O)c(O)c1	SIRT5 inh 32, E-sel inducer inconclusive (no result: rRNA inh HTS)
CCN(C[C@@H]1[C@@H](c2ccccc2)[C@H](CO)N1C(=O)C1CC1)C(=O)NC1CCCC1	SIRT5 inh 32 (no result: FN deposition inh)
COc1ccc(C(NC(=O)C2CCN(CCOc3ccc(Cl)cc3Cl)CC2)c2cccs2)cc1 (centres undefined)	none (no result: SIRT5 inh)
COc1ccc(-c2nc(C(=O)O)cs2)cc1OC	none (no result: FN deposition inh, E-sel inducer)
CCOC(CNC(=O)c1cc2c(=O)n(CC)c3ccccc3c2s1)OCC	none
O=C(Nc1cscc1S(=O)(=O)c1ccccc1)c1ccccc1Cl	rRNA inh HTS -21.8 (no result: C2C12 statin, SIRT5 inh)
CCS(=O)(=O)Nc1ccc2c(c1)C(=O)N(C)C[C@H](OC)[C@H](C)CN(CCC(F)(F)F)[C@@H](C)CO2	none
C[C@@H]1CN([C@@H](C)CO)C(=O)c2cc(NS(=O)(=O)c3cccs3)ccc2O[C@@H](C)CCCCO[C@@H]1CN(C)C(=O)Nc1ccc2c(c1)OCO2	none (no result: FN deposition inh)
C[C@@H]1CN([C@@H](C)CO)C(=O)c2cc(NC(=O)CCN3CCOCC3)ccc2O[C@H]1CN(C)Cc1ccc(C(F)(F)F)cc1	SIRT5 inh 26
CCC1(C)Cc2ccccc2-c2nc(NCCCO)n(-c3ccccc3)c(=O)c21 (centres undefined)	none (no result: SIRT5 inh, FGF22 binding, rRNA inh HTS, E-sel inducer)
Cc1ccc(S(=O)(=O)N2CCC(=O)N(C(COCc3cccc(Cl)c3)Cc3ccccc3)CC2)cc1 (centres undefined)	none (no result: SIRT5 inh, FGF22 binding, rRNA inh HTS)
O=C(CNC(=O)Cc1ccccc1)N=Nc1c(O)[nH]c2ccccc12	none (no result: E-sel inducer)
COc1ccc(C2OC(=O)Cc3cc(OC)c(OC)cc32)cc1 (centres undefined)	none (no result: E-sel inducer)

Assay outcomes deposited in PubChem by Broad Institute.
